# Screens from PubChem.
# Scp-1 inhibitor: Scp-1 phosphatase inhibitors, primary screen, biochemical, colorimetric, uHTS. Carboxy-terminal domain RNA polymerase II polypeptide A small phosphatase 1 (Homo …. Recombinant Scp1, phosphopeptide, malachite green phosphate absorbance. inhibition, % at 20 µM. hit rate 0.88% among 340,000;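 active = inhibition above about 50% at 20 µM, limit read from the data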
#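 Material – SCP-1 phosphatase catalytic domain, residues 76-261 · Buffer or medium – Acidic Tris acetate buffer with magnesium and detergent · Also added – Phospho 17-mer peptide substrate · Compound – single 20 µM dose, 1% DMSO · Times – 45 min room-temperature reaction, 5 min colour, 30 min stabiliser · Technique – Phosphate-binding colour reagent, absorbance read at 630 nm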
# DNMT1 block: human DNMT1 methyltransferase inhibitors, primary screen, biochemical, molecular beacon, fluorescence, HinP1I cleavage, uHTS | DNA (cytosine-5)-methyltransferase 1 (Homo sapiens), P26358 | inhibition (reported as % activation of signal), % at 10 µM | AID 588458, 2011 | hit rate 0.83% among 360,000; in the data active = inhibition above about 50%
# SUMO1-SIM PPI: modulators of SUMO1 protein-protein interactions, primary screen, biochemical, uHTS; hit rate 0.33% among 360,000; inhibition, % at 20 µM; SUMO1 binding to a labelled peptide, TR-FRET, 1 h; AID 602429, 2012; Small ubiquitin-related modifier 1 (Homo sapiens), P63165; in the data active = inhibition above about 37%
# NadD block: inhibitors of S. aureus NadD, primary screen, biochemical, colorimetric, uHTS | inhibition, % at 20 µM | hit rate 0.78% among 360,000 | purified NadD enzyme, colorimetric absorbance read-out | AID 602399, 2012 | Nicotinate-nucleotide adenylyltransferase NadD (Staphylococcus aureus N315); in the data active = inhibition above about 26%
# LMPTP inh: LMPTP phosphatase inhibitors, primary screen, biochemical, fluorescence intensity, uHTS; Low molecular weight phosphotyrosine protein phosphatase (Homo sapiens), P24666; inhibition, % at 20 µM; AID 651560, 2012; recombinant LMPTP-A, OMFP fluorogenic substrate; hit rate 0.22% among 360,000;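 active = compounds that cut the enzyme signal by at least half of the control window in the single-dose screen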
#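 Material: LMPTP-A; amount: 0.625 nM enzyme; doses: single 20 µM dose; times: reaction 50 min, room temperature, dark; technique: fluorescence intensity of OMFP turnover product; benchmarks: no-enzyme and uninhibited controls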
# STEP inh: STEP phosphatase inhibitors, primary screen, biochemical, fluorescence intensity, uHTS; hit rate 0.25% among 360,000; Tyrosine-protein phosphatase non-receptor type 5 (Homo sapiens), P54829; inhibition, % at 20 µM; recombinant STEP, OMFP fluorogenic substrate;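 active = inhibition at 20 µM, scaled per plate between control wells, above about 37%, limit read from the data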
# Target sequence (P54829 whole entry, looked up): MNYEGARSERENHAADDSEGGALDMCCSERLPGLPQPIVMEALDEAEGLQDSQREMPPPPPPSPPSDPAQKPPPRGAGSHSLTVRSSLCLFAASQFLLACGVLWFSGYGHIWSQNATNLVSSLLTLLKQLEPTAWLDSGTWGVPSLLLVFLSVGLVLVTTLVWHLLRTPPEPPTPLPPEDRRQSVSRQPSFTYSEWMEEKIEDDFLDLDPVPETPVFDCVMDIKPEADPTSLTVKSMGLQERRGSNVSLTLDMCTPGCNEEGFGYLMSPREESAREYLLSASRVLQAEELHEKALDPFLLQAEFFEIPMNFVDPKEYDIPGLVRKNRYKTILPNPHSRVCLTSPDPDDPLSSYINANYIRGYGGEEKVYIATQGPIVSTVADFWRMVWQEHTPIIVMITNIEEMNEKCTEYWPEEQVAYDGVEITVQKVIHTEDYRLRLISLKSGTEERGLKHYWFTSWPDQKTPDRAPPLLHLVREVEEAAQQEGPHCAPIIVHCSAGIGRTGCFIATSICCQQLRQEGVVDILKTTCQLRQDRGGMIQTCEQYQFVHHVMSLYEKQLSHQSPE
#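 Also added – OMFP at 25 µM · Test system – STEP tyrosine phosphatase · Technique – FITC-channel fluorescence of OMFP product · Schedule – 20 min at room temperature, dark · Evaluation – control-normalized % inhibition with plate pattern correction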
# Numbers stand for hits; 0 = inactive; - = no result given; + = active, no number. The list is not random: actives were taken first. Their share in the collection is about 2.4%.
SMILES,Scp-1 inhibitor,DNMT1 block,SUMO1-SIM PPI,NadD block,LMPTP inh,STEP inh
Cn1c(SCC(=O)NC2CCCCC2)nnc1-c1cccc(N)c1,0,0,41,0,0,0
CCCCN(CC)CCCNC(=S)Nc1ccc2nc3n(c(=O)c2c1)CCCCC3,0,0,0,0,0,0
CC(=O)COC(=O)C1CCN(S(=O)(=O)c2cc([N+](=O)[O-])ccc2Cl)CC1,0,56,0,0,0,0
Cc1ccc(O)c(N=Cc2cc(Cc3ccccc3)cc([N+](=O)[O-])c2O)c1,0,0,0,54,0,0
CN(C)c1ccc(N=Nc2ccc(S(N)(=O)=O)cc2)cc1,0,0,0,0,53,94
COc1ccc(C(=O)NC(=S)Nc2ccc3oc(=O)ccc3c2)cc1[N+](=O)[O-],0,0,0,0,0,0
CCCCN1CCNC[C@H]1Cc1ccc(O)cc1,0,0,0,0,0,0
OCCCNc1c2ccccc2nc2ccccc12,0,67,0,0,0,0
CCOC(=O)c1ccc(N2C(=O)c3n[nH]c(C)c3C2c2ccc(OC)cc2)cc1 (stereo not given),0,0,0,0,0,0
CC(C)(C)c1csc(NC(=O)CCS(=O)(=O)c2ccc(F)cc2)n1,-,0,0,0,0,0
CC(c1ccccc1)C1CC(=O)N(c2ccccc2)C1=O (stereo not given),0,0,0,0,0,0
COc1ccccc1NC(=O)c1cccc(S(=O)(=O)N2CCOCC2)c1,0,0,0,0,0,0
c1ccc2c(NCCc3c[nH]c4ccccc34)c3ccccc3nc2c1,0,72,0,0,57,0
CCC1=NN2C(=N)/C(=C\c3ccc(OCCOc4ccccc4OC)cc3)C(=O)N=C2S1,0,0,0,24.7,0,0
O=C1C=C(Nc2ccccc2O)c2ccccc2C1=O,0,0,0,0,0,0
NS(=O)(=O)c1ccc(N=Nc2c(O)c(C(=O)O)cc3ccccc23)cc1,0,0,0,31,0,0
CCOc1cc(/C=C2\C(=O)N(c3ccc(C(N)=O)cc3)N=C2C)ccc1OC(=O)c1cccs1,0,0,74.5,0,0,0
N#Cc1cc2ccc(N3CCOCC3)cc2cc1C#N,0,0,44,0,0,0
O=C(COC(=O)/C=C/c1ccccc1[N+](=O)[O-])NCC(F)(F)F,0,0,0,0,0,0
Cc1cc(C)c2c(N)c(C(=O)Nc3ccc([N+](=O)[O-])cc3)sc2n1,0,0,44,0,0,0
CCCCC[C@@H](/C=C/C1C(=O)C=C[C@H]1C/C=C\CCCC(=O)O)OC(C)=O (stereo not given in full),0,0,0,0,0,0
CC(C)(C)C(=O)NC1(C(F)(F)F)NC(=O)N(CCc2ccccc2)C1=O (stereo not given),0,0,0,0,0,0
COC(=O)c1ccc(C(=O)Nc2ccc3nc(-c4ccncc4)[nH]c3c2)cc1,0,0,51,0,0,0
O=C(O[C@@H]1OC2COC(=O)c3cc(O)c(O)c(O)c3-c3c(cc(O)c(O)c3O)C(=O)O[C@@H]([C@H]1O)[C@@H]2O)c1cc(O)c(O)c(O)c1,50,90,46,0,0,0
CC[n+]1c(/C=C/N(C)c2ccccc2)n(-c2ccccc2)c2ccc(-c3nc4ccccc4s3)cc21,0,0,0,32,83,0
SMILES,Scp-1 inhibitor,DNMT1 block,SUMO1-SIM PPI,NadD block,LMPTP inh,STEP inh
CC[n+]1c(/C=C/C=C/N(C(C)=O)c2ccccc2)sc2cc(OC)ccc21,61,-,-,-,-,-
Nc1nn2cc(-c3ccc(Br)cc3)nc2c2ccccc12,0,0,65,0,0,0
CCOC(=O)C1(C)CCN1C(=O)c1cncc(Br)c1 (stereo not given),-,0,0,0,0,0
CN(C)C(=S)Oc1ccccc1C1(C)OCCO1,-,0,0,0,0,0
Cn1c(N)c(C(=O)COC(=O)c2ccc3c(c2)C(=O)N(c2ccc(Cl)cc2)C3=O)c(=O)n(C)c1=O,0,0,64.1,0,0,0
CCc1nc(N)nc(N)c1-c1ccc(N(C)Cc2ccccc2)c([N+](=O)[O-])c1,0,0,0,0,79,0
O=C(Nc1ccnn1C1CCN(CCCc2ccccc2)CC1)c1cccc(F)c1,0,0,0,0,0,0
COc1ccc(S(=O)(=O)N(C)C[C@H]2OCCCC[C@@H](C)Oc3ccc(NC(=O)CCC(F)(F)F)cc3C(=O)N([C@H](C)CO)C[C@@H]2C)cc1,-,0,0,0,0,0
CCC(Oc1ccccc1)C(=O)Nc1ccc(C)c(S(=O)(=O)N2CCOCC2)c1 (stereo not given),0,0,0,0,0,0
O=C1c2c(O)ccc(O)c2C(=O)c2c(NCCNCCO)ccc(NCCNCCO)c21,0,0,93.2,0,0,0
COc1ccc(OCCOc2ccc(/C=C3\C(=N)N4N=C(C)SC4=NC3=O)cc2)cc1,0,0,0,68.2,0,0
Cc1noc(C)c1S(=O)(=O)Nc1ccc2c(c1)C(=O)N([C@H](C)CO)C[C@H](C)[C@@H](CN(C)C(=O)Nc1ccccc1)O2,79,0,0,0,0,0
CC(=O)c1ccc(NC(=O)CN2CCN(c3ccccc3)CC2)cc1,0,0,0,0,0,0
Cc1c(NC(=O)COc2ncnc3ccccc23)c(=O)n(-c2ccccc2)n1C,0,0,0,0,0,0
O=C1S/C(=C\c2ccc(O)c([N+](=O)[O-])c2)C(=O)N1c1ccccc1Cl,0,0,0,0,0,0
CCC(CC)C1=NN2C(=N)/C(=C\c3cc(C)n(-c4cccc(C)c4)c3C)C(=O)N=C2S1,0,0,0,41,0,0
O=C(c1ccc(Cl)c(S(=O)(=O)N2CCCCC2)c1)N1CCCC(C(F)(F)F)C1 (stereo not given),0,0,0,0,0,0
COc1cc(OC)cc(C(=O)N[C@H](C(=O)OCC(=O)N2CCN(S(=O)(=O)c3ccc(C)cc3)CC2)C(C)C)c1,0,0,0,0,0,0
COCCNC(=O)C1CCC(CNS(=O)(=O)c2ccccc2)CC1 (stereo not given),0,0,0,0,0,0
Cc1cc(C)n(-c2nc3ccccc3nc2Nc2ccc3c(c2)OCO3)n1,0,0,0,0,0,0
O=C(NC(=S)Nc1ccc(S(=O)(=O)Nc2nccs2)cc1)c1ccc(Br)o1,0,0,0,0,0,0
Cc1cc(/C=C2\SC(=S)NC2=O)c(C)n1-c1cccc(O)c1,0,0,0,30,0,0
CC1=C(C(=O)N(C)C)CC(CC(=O)NC2CC2)C(=O)N1Cc1ccccc1 (stereo not given),-,0,0,0,0,0
